The results in this text go back to ChEMBL document CHEMBL2151038, “Synthesis, characterization and biological evaluation of some novel 2,4-thiazolidinediones as potential cytotoxic, antimicrobial and antihyperglycemic agents” (Bioorg Med Chem Lett, 2012).

SMILES strings stand for the structures. Converted amounts (≈) assume the structure as drawn.

One data set concerns Artemia salina. Nature of the data set: Cytotoxicity in brine shrimps larvae assessed as mortality after 24 hrs. The conditions noted are these: read-out: ED50 (the source's name). In kind it is functional. The procedure, abridged: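 Artemia salina nauplii hatched 38 h under constant aeration in sterile brine (sea salt 38 g/L, pH 8.5 with 1 N NaOH). Ten nauplii per vial were exposed to a range of compound concentrations at 37 °C for 24 h under incandescent light, alongside vehicle-treated controls. Survivors were counted, % lethality was taken from mean survivors versus control, and ED50 came from probit analysis.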

In data set [1] the test system is Rattus norvegicus. The experiment in a line: Antihyperglycemic activity in po dosed streptozotocin-induced type 2 diabetic Wistar albino rat assessed as reduction in plasma glucose level by glucometer. Type of data set: functional, organism-based. The procedure, abridged: (§1)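 Wistar albino rats of either sex, 150–200 g, fasted 16 h. Diabetes induced by nicotinamide 150 mg/kg, then STZ 65 mg/kg in citrate buffer pH 4.5. Glucose confirmed after 48 h. Groups of six. Oral dosing as 0.25% sodium CMC suspension at 10, 30 or 50 mg/kg. Rosiglitazone was the reference. Retro-orbital plasma glucose measured by glucometer before dosing and at 1, 2, 4, 6, 8, 12 and 24 h. Results as mean ± SEM, compared by ANOVA, t-test and Dunnett's test.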

The next data set concerns Bacillus subtilis. Nature of the data set: Antibacterial activity against Bacillus subtilis NCIM 2063 after 24 hrs by NCCLS agar well diffusion method. Type of data set: functional. The conditions noted are these: NCIM 2063, 24 h. The procedure, abridged:
(§2)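 Nutrient agar seeded with 0.1 mL bacterial suspension (10⁵ CFU/mL in 0.85% saline). 6 mm wells filled with 0.1 mL compound. Plates in triplicate, 37 ± 0.5 °C for 24 h. MIC = lowest concentration giving complete growth inhibition.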

Another data set deals with Bacillus pumilus. The experiment in a line: Antibacterial activity against Bacillus pumilus NCIM 2327 after 24 hrs by NCCLS agar well diffusion method. In kind it is functional. The conditions noted are these: NCIM 2327, 24 h. The procedure, abridged: as §2
A further data set concerns Staphylococcus aureus. Nature of the data set: Antibacterial activity against Staphylococcus aureus NCIM 2079 after 24 hrs by NCCLS agar well diffusion method. In kind it is functional. The conditions noted are these: NCIM 2079, 24 h. The procedure, abridged:
as §2

The test system of a further data set is Micrococcus luteus. The experiment in a line: Antibacterial activity against Micrococcus luteus NCIM 2155 after 24 hrs by NCCLS agar well diffusion method. Type of data set: functional. Particulars: NCIM 2155, 24 h. The procedure, abridged:
as §2

The next data set relates to Pseudomonas aeruginosa. The experiment in a line: Antibacterial activity against Pseudomonas aeruginosa NCIM 2036 after 24 hrs by NCCLS agar well diffusion method. In kind it is functional. Particulars: NCIM 2036, 24 h. The procedure, abridged: as §2
A further data set deals with Klebsiella pneumoniae. The experiment in a line: Antibacterial activity against Klebsiella pneumoniae NCIM 5082 after 24 hrs by NCCLS agar well diffusion method. Type of data set: functional. The conditions noted are these: NCIM 5082, 24 h. The procedure, abridged:
as §2

The next data set deals with Escherichia coli. Nature of the data set: Antibacterial activity against Escherichia coli NCIM 2065 after 24 hrs by NCCLS agar well diffusion method. Particulars: NCIM 2065, 24 h. Type of data set: functional. The procedure, abridged: as §2
In the next data set the test system is Proteus vulgaris. The experiment in a line: Antibacterial activity against Proteus vulgaris NCIM 2813 after 24 hrs by NCCLS agar well diffusion method. Type of data set: functional. Particulars: NCIM 2813, 24 h. The procedure, abridged:
as §2

A further data set concerns Candida albicans. Nature of the data set: Antifungal activity against Candida albicans NCIM 3102 after 48 hrs by NCCLS agar well diffusion method. Type of data set: functional. The conditions noted are these: NCIM 3102, 48 h. The procedure, abridged:
(§3)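 Spore suspensions in sterile distilled water adjusted to 10⁶ CFU/mL, 0.1 mL spread on potato-dextrose agar. 6 mm wells received 0.1 mL compound in 1% DMSO (final 16–512 µg/mL). Controls: 1% DMSO and ketoconazole (16 µg/mL). Triplicate plates, 48 h at 28 ± 0.2 °C. MIC = lowest concentration completely inhibiting growth.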

The next data set concerns Aspergillus niger. The experiment in a line: Antifungal activity against Aspergillus niger NCIM 548 after 48 hrs by NCCLS agar well diffusion method. Type of data set: functional. The conditions noted are these: NCIM 548, 48 h. The procedure, abridged:
as §3

A further data set has as its system Aspergillus oryzae. The experiment in a line: Antifungal activity against Aspergillus oryzae NCIM 643 after 48 hrs by NCCLS agar well diffusion method. Type of data set: functional. Particulars: NCIM 643, 48 h. The procedure, abridged: as §3
The next data set has as its system Penicillium chrysogenum. Nature of the data set: Antifungal activity against Penicillium chrysogenum NCIM 738 after 48 hrs by NCCLS agar well diffusion method. Type of data set: functional. Particulars: NCIM 738, 48 h. The procedure, abridged:
as §3

Data set [2] can be described thus: Toxicity in mouse assessed as changes in vital functions. Type of data set: organism-based. Particulars: in vivo.
For data set [3], the system named is Rattus norvegicus. Nature of the data set: Antihyperglycemic activity in streptozotocin-induced type 2 diabetic Wistar albino rat assessed as reduction in plasma glucose level at 10 mg/kg, po by glucometer. In kind it is functional. The procedure, abridged:
as §1

Data set [4] relates to Rattus norvegicus. Nature of the data set: Antihyperglycemic activity in streptozotocin-induced type 2 diabetic Wistar albino rat assessed as reduction in plasma glucose level at 30 mg/kg, po by glucometer. In kind it is functional. The procedure, abridged: as §1
The test system of data set [5] is Rattus norvegicus. Nature of the data set: Antihyperglycemic activity in streptozotocin-induced type 2 diabetic Wistar albino rat assessed as reduction in plasma glucose level at 50 mg/kg, po by glucometer. In kind it is functional. The procedure, abridged:
as §1

As for `O=C1NC(=O)/C(=C/c2ccc(/C=C/C(=O)c3cc(O)ccc3O)cc2)S1`, the EC50 with Artemia salina turned out to be 46.7 mg/L (≈ 127 µM). Also, the Activity result was “Dose-dependent effect” in the data set with Rattus norvegicus [1], 30.74 mg/dL with Rattus norvegicus [3], 38.86 mg/dL with Rattus norvegicus [4] and 47.73 mg/dL in the data set on Rattus norvegicus [5]. In addition, the MIC against Bacillus subtilis worked out at 512 mg/L (≈ 1390 µM); against Bacillus pumilus, 256 mg/L (≈ 697 µM); in the data set with Staphylococcus aureus, 256 mg/L (≈ 697 µM); in the data set on Micrococcus luteus, 512 mg/L (≈ 1390 µM); in the data set on Pseudomonas aeruginosa, 512 mg/L (≈ 1390 µM); in the data set with Klebsiella pneumoniae it was 256 mg/L (≈ 697 µM). The MIC amounted to 256 mg/L (≈ 697 µM) against Escherichia coli; 512 mg/L (≈ 1390 µM) with Proteus vulgaris; 128 mg/L (≈ 348 µM) in the data set on Candida albicans; 256 mg/L (≈ 697 µM) in the data set with Aspergillus niger; 256 mg/L (≈ 697 µM) against Aspergillus oryzae; 128 mg/L (≈ 348 µM) against Penicillium chrysogenum. Further, the MTD in [2] came to 2000 mg/kg.
Regarding `O=C1NC(=O)/C(=C/c2ccc(/C=C/C(=O)c3ccc(O)cc3)cc2)S1`, the EC50 in the data set with Artemia salina was found to be 36.2 mg/L (≈ 103 µM). Also, the Activity entry with Rattus norvegicus [1] is “Dose-dependent effect”; with Rattus norvegicus [3] it was 21.83 mg/dL; with Rattus norvegicus [4] it was 30.21 mg/dL; in the data set on Rattus norvegicus [5], 37.12 mg/dL. The MIC against Bacillus subtilis came out at 256 mg/L (≈ 729 µM); with Bacillus pumilus, 128 mg/L (≈ 364 µM); against Staphylococcus aureus, 128 mg/L (≈ 364 µM); with Micrococcus luteus it was 256 mg/L (≈ 729 µM); in the data set on Pseudomonas aeruginosa, 512 mg/L (≈ 1460 µM); in the data set with Klebsiella pneumoniae it was 128 mg/L (≈ 364 µM). In addition, the minimal inhibitory concentration (MIC) amounted to 128 mg/L (≈ 364 µM) in the data set with Escherichia coli; 512 mg/L (≈ 1460 µM) in the data set on Proteus vulgaris; 512 mg/L (≈ 1460 µM) against Candida albicans; 256 mg/L (≈ 729 µM) in the data set on Aspergillus niger; 256 mg/L (≈ 729 µM) against Aspergillus oryzae; 512 mg/L (≈ 1460 µM) in the data set on Penicillium chrysogenum. In addition, the MTD in data set [2] is 2000 mg/kg.
As for `O=C1NC(=O)/C(=C/c2ccc(/C=C/C(=O)c3ccc(F)cc3)cc2)S1`, the EC50 with Artemia salina is 4.32 mg/L (≈ 12.2 µM). In addition, the Activity entry with Rattus norvegicus [1] was “Dose-dependent effect”; in the data set with Rattus norvegicus [3], 22.74 mg/dL; in the data set on Rattus norvegicus [4] it was 25.67 mg/dL; in the data set on Rattus norvegicus [5] it was 33.12 mg/dL. Besides, the MIC was determined as 16 mg/L (≈ 45.3 µM) in the data set with Bacillus subtilis; 16 mg/L (≈ 45.3 µM) in the data set with Bacillus pumilus; 32 mg/L (≈ 90.6 µM) against Staphylococcus aureus; 32 mg/L (≈ 90.6 µM) against Micrococcus luteus; 16 mg/L (≈ 45.3 µM) in the data set with Pseudomonas aeruginosa; 16 mg/L (≈ 45.3 µM) in the data set on Klebsiella pneumoniae. In addition, the MIC with Escherichia coli turned out to be 16 mg/L (≈ 45.3 µM); in the data set on Proteus vulgaris it was 32 mg/L (≈ 90.6 µM); in the data set with Candida albicans, 32 mg/L (≈ 90.6 µM); against Aspergillus niger, 32 mg/L (≈ 90.6 µM); against Aspergillus oryzae it was 32 mg/L (≈ 90.6 µM); with Penicillium chrysogenum, 16 mg/L (≈ 45.3 µM). Besides, the MTD in data set [2] worked out at 2000 mg/kg.
Consider `O=C1NC(=O)/C(=C/c2ccc(/C=C/C(=O)c3cccnc3)cc2)S1`, for which the EC50 in the data set with Artemia salina came to 31.4 mg/L (≈ 93.4 µM). The Activity entry in the data set with Rattus norvegicus [1] was “Dose-dependent effect”; with Rattus norvegicus [3], 19.04 mg/dL; with Rattus norvegicus [4] it was 27.86 mg/dL; in the data set with Rattus norvegicus [5], 31.81 mg/dL. Moreover, the MIC in the data set on Bacillus subtilis, with Bacillus pumilus, against Staphylococcus aureus, in the data set with Micrococcus luteus, in the data set on Pseudomonas aeruginosa and against Klebsiella pneumoniae was 128 mg/L (≈ 381 µM) each time. Moreover, the MIC against Escherichia coli stood at 128 mg/L (≈ 381 µM); against Proteus vulgaris, 256 mg/L (≈ 761 µM); against Candida albicans, 128 mg/L (≈ 381 µM); in the data set with Aspergillus niger, 256 mg/L (≈ 761 µM); against Aspergillus oryzae it was 128 mg/L (≈ 381 µM); against Penicillium chrysogenum it was 256 mg/L (≈ 761 µM). The MTD in data set [2] came out at 2000 mg/kg.
`O=C1NC(=O)/C(=C/c2ccc(/C=C/C(=O)c3cccc([N+](=O)[O-])c3)cc2)S1`: in the data set with Artemia salina, the EC50 was 56.1 mg/L (≈ 147 µM). Besides, the Activity entry is “Dose-dependent effect” in the data set on Rattus norvegicus [1], 11.18 mg/dL in the data set on Rattus norvegicus [3], 14.72 mg/dL in the data set with Rattus norvegicus [4] and 16.56 mg/dL in the data set with Rattus norvegicus [5]. Further, the MIC with Bacillus subtilis worked out at 256 mg/L (≈ 673 µM); against Bacillus pumilus, 256 mg/L (≈ 673 µM); with Staphylococcus aureus, 128 mg/L (≈ 337 µM); against Micrococcus luteus, 256 mg/L (≈ 673 µM); with Pseudomonas aeruginosa, 128 mg/L (≈ 337 µM); against Klebsiella pneumoniae it was 256 mg/L (≈ 673 µM). Further, the MIC against Escherichia coli was 128 mg/L (≈ 337 µM); in the data set on Proteus vulgaris it was 512 mg/L (≈ 1350 µM); against Candida albicans, 512 mg/L (≈ 1350 µM); in the data set with Aspergillus niger, 256 mg/L (≈ 673 µM); against Aspergillus oryzae it was 128 mg/L (≈ 337 µM); in the data set with Penicillium chrysogenum it was 256 mg/L (≈ 673 µM). In addition, the MTD in data set [2] turned out to be 2000 mg/kg.
As to `Cc1ccc(O)c(C(=O)/C=C/c2ccc(/C=C3\SC(=O)NC3=O)cc2)c1`, the EC50 with Artemia salina was found to be 39.4 mg/L (≈ 108 µM). Besides, the Activity entry in the data set on Rattus norvegicus [1] was “Dose-dependent effect”; in the data set on Rattus norvegicus [3] it was 31.76 mg/dL; in the data set with Rattus norvegicus [4], 37.03 mg/dL; in the data set with Rattus norvegicus [5] it was 42.13 mg/dL. The MIC worked out at 128 mg/L (≈ 350 µM) against Bacillus subtilis; 256 mg/L (≈ 701 µM) in the data set with Bacillus pumilus; 256 mg/L (≈ 701 µM) in the data set with Staphylococcus aureus; 512 mg/L (≈ 1400 µM) against Micrococcus luteus; 256 mg/L (≈ 701 µM) in the data set on Pseudomonas aeruginosa; 128 mg/L (≈ 350 µM) against Klebsiella pneumoniae. Also, the MIC in the data set on Escherichia coli was determined as 128 mg/L (≈ 350 µM); against Proteus vulgaris, 512 mg/L (≈ 1400 µM); against Candida albicans it was 128 mg/L (≈ 350 µM); with Aspergillus niger, 128 mg/L (≈ 350 µM); against Aspergillus oryzae it was 64 mg/L (≈ 175 µM); against Penicillium chrysogenum, 64 mg/L (≈ 175 µM). In addition, the MTD in data set [2] amounted to 2000 mg/kg.
